Screening data (PubChem BioAssay)
MEKK2wt PB1 HTS: raises or lowers MEK5 binding to wildtype human MEKK2 PB1 domain; bead flow cytometry, Alexa488-MEK5 binding to MEKK2 WT; actives lie on both sides; actives 1.1% (n = 290,000); AID 1531; Q9Y2U5; binding response (% of control), % at 10 µM; in the data active means binding response below about 67% or above about 130%
GSK3B inh: inhibitors of human GSK3beta kinase; P49841; GST-GSK3beta kinase, ADP-Glo luminescence, 60 min; active compounds read low; activity score (negative = inhibition), % at 10 µM; actives 0.038% (n = 300,000); AID 2097;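 active means more than half of replicate wells score below -50%, meaning over 50% inhibition versus plate controls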;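 further: 0% = median DMSO wells and -100% = median GW8510 positive control wells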
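Test system: GST-tagged human GSK3beta kinase, cell-free; evaluation: activity score scaled between in-plate DMSO and GW8510 controls; measured by: ADP-Glo luminescence; incubation: 60 min reaction, RT; benchmarks: DMSO and 20 µM GW8510; reagent: peptide substrate plus 25 µM ATP (final); medium: Tris/MgCl2 kinase buffer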
MEKK2 mut-MEK5: signal of MEK5 binding to mutant human MEKK2 PB1 domain. bead flow cytometry, Alexa488-MEK5 binding to MEKK2 mutant. percent response, % at 10 µM. actives 0.35% (n = 290,000). AID 1530; in the data active means percent response above about 24%, passing the limit was not always enough
GSK3 alpha inh: inhibitors of human GSK-3 alpha kinase; ADP-Glo luminescence, 60 min; inhibition, % at 10 µM; actives 0.1% (n = 320,000); AID 2650;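 active means more than half of replicates show inhibition above 20%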;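 further: GST-tagged GSK-3 alpha with peptide substrate and 25 µM ATP; 0% = DMSO neutral wells and 100% = GW8510 positive control wells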
Target sequence (P49840 whole entry, looked up): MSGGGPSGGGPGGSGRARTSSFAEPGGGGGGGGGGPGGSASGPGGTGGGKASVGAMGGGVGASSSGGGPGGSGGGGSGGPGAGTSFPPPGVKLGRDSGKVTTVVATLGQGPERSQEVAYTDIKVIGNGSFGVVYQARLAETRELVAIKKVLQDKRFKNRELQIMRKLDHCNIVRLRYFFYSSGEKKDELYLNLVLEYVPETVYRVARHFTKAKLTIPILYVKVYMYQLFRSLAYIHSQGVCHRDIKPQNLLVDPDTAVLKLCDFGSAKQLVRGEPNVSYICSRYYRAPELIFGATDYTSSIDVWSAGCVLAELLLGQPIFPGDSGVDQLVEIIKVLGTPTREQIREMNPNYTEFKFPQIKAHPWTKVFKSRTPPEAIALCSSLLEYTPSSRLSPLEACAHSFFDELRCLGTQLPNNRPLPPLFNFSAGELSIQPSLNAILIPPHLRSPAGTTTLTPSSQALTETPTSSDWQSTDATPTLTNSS
MEKK3 PB1 HTS: raises or lowers MEK5 binding to the human MEKK3 PB1 domain; binding response (% of control), % at 10 µM; actives 1.4% (n = 290,000); bead-based flow cytometry, Alexa488-MEK5 binding to MEKK3; actives lie on both sides; 0 = blocked by unlabeled MEK5, 100 = vehicle; AID 1529; Q99759;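 active means binding response more than 3 SD above or below the average of its plate-row segment, actives on both sides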;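 further: Alexa488 bead fluorescence after subtracting the streptavidin-only scavenger bead signal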
STK33 kinase inh: blocks human STK33 kinase activity. Q9BYT3. purified STK33, MBP phosphorylation, ADP-Glo luminescence. inhibition, % at 10 µM. actives 0.073% (n = 320,000). AID 2661;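 active means inhibition at or above 25%, using the most active replicate where run in duplicate; inactive means inhibition below 25%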
MEKK2wt confirm: raises or lowers MEK5 binding to wildtype human MEKK2, retest | shares compounds with MEKK3 PB1 HTS | bead flow cytometry, Alexa488-MEK5 binding to MEKK2 WT; actives lie on both sides | binding response (% of control), % at 10 µM | actives 2.4% (n = 5,900); in the data active means binding response below about 16% or above about 210%; inactive means in between
MEKK2mut-MEK5: signal of MEK5 binding to mutant human MEKK2, retest; shares compounds with MEKK3 PB1 HTS; bead flow cytometry, Alexa488-MEK5 binding to MEKK2 mutant; percent response, % at 10 µM; actives 2% (n = 5,900); in the data active means percent response mostly above about 71%, no sharp cut-off; inactive means mostly below about 38%;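 further: higher means compound restores mutant binding toward wildtype level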
MEKK3 confirm: confirmation of inhibitors of MEK5 binding to human MEKK3; shares compounds with MEKK3 PB1 HTS; bead flow cytometry, Alexa488-MEK5 binding to MEKK3; active compounds read low; binding response (% of control), % at 10 µM; actives 1.8% (n = 5,900); AID 1894;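 active means binding response below 72% of control, or above a set upper limit, though filed actives all read lower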;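 further: 100% = DMSO only wells and 0% = binding blocked by excess unlabeled MEK5; lower values mean stronger disruption of MEK5 binding to MEKK3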
* hit, by the source's call; . = no result shown; [ ] = remark or other dose. An excerpt weighted towards active compounds, which were near 2.1% of everything screened.

SMILES	MEKK2wt PB1 HTS	GSK3B inh	MEKK2 mut-MEK5	GSK3 alpha inh	MEKK3 PB1 HTS	STK33 kinase inh	MEKK2wt confirm	MEKK2mut-MEK5	MEKK3 confirm
COc1ccc(CNCCc2ccccc2)cc1OCC(N)=O	106	4	7	1	98	1	.	.	.
COc1ccc(N/C=C\C(=O)c2ccc3c(c2)OCO3)cc1	-1.0*[inhibitor]	1	-9	-3	1.0*[inhibitor]	1	99	0	106
O=C1CCC([N+](=O)[O-])C(c2ccc(Br)cc2)N1 (stereo not given)	105	0	1	-2	133*	-2	95	-6	101
CCn1c(C)nc2cc(C(=O)NNC(=S)Nc3ccc(F)cc3)ccc21	101	2	8	-4	103	0	.	.	.
CCOC(=O)c1c(NC(=O)Nc2ccc(F)cc2)sc2c1CCN(C)C2	141*	2	31	1	129*	1	124	4	101
O=C(NCc1ccccn1)c1ccc(Cn2c(=S)[nH]c3ccc(Br)cc3c2=O)cc1	91	0	-7	-2	97	-1	.	.	.
COc1ccc(Br)cc1CN1CCN(C(=O)c2cccc(F)c2)CC1	109	1	9	-3	108	-1	.	.	.
CC(C)N(C(=O)[C@H]1CC(CC(=O)NCCN2CCOCC2)C(=O)N2CCc3c([nH]c4ccccc34)[C@]12C)C(C)C (stereo not given in full)	.	.	.	0	.	-1	.	.	.
CCCOC(=O)CC1C(=O)NCCN1C(=O)OC(C)(C)C (stereo not given)	48	3	-18	-1	39*[inhibitor]	0	103	-1	102
CSc1nc(C)c(Oc2ccccc2)c(=O)n1C	-1.0*[inhibitor]	-3	-21	0	-1.0*[inhibitor]	0	99	3	102
Cc1nc2cc(C(=O)NCc3ccc4c(c3)OCO4)ccc2n1-c1ccc(Br)cc1	92	0	-2	1	65*[inhibitor]	1	98	3	96
CCCCOc1ccc(N2C(=O)CC(NCCc3ccc(S(N)(=O)=O)cc3)C2=O)cc1 (stereo not given)	119	1	5	-4	122*	1	111	7	105
CCOC(=O)N1CCN(S(=O)(=O)c2ccc(C(=O)N(CCCN(C)C)c3nc4c(F)cc(F)cc4s3)cc2)CC1	.	1	.	1	.	-2	.	.	.
O=C(NC1CCCC1)C(c1ccncc1)N(C(=O)c1ccco1)c1ccc(F)c(Cl)c1 (stereo not given)	97	-3	-5	-2	98	0	.	.	.
CCCCCCC(C)OC(=O)Nc1cccc2ccccc12 (stereo not given)	77	-4	1	-3	70*[inhibitor]	0	91	-11	94
CCCCN(C)S(=O)(=O)c1ccc(C(=O)N(CCN(C)C)c2nc3ccc(C)cc3s2)cc1	.	1	.	-1	.	0	.	.	.
CC(C)CCNC(=O)CN(Cc1ccco1)C(=O)CCC(=O)Nc1nccs1	100	.	1	17	101	-1	.	.	.
CCOC(=O)C(C(=O)Nc1cccc(C)c1)C1CCCCC1 (stereo not given)	-4.0*[inhibitor]	3	-34	5	99	-1	103	2	109
C#CCOCCOCCOCCNc1nc(N2CCN(C(=O)[C@H]([C@@H](C)CC)n3cc([C@@H](N)CO)nn3)CC2)nc(N2CCN(C(=O)[C@H]([C@@H](C)CC)n3cc([C@@H](N)CO)nn3)CC2)n1	75	-2	1	.	85	.	.	.	.
CCOC(=O)N1CCN(S(=O)(=O)c2ccc(C(=O)N(CCCN(C)C)c3nc4ccc(Cl)cc4s3)cc2)CC1	153*	0	30*	1	108	0	132	15	103
CS(=O)(=O)N1CCN(C(=O)COc2ccc3ccccc3c2)CC1	113	5	29	.	132*	.	100	-7	105
O=C(C[n+]1cc(-c2ccccc2)n2c1CCC2)Nc1nc(-c2ccccc2)cs1	166*	-1	28	4	102	1	128	16	101
CCOC(=O)c1c(NC(=O)C[n+]2ccc(Cc3ccccc3)cc2)sc(C)c1C	138*	1	11	9	94	0	191	53	111
CC(C)c1ccc(CNC(=O)CSCC(=O)Nc2ccc3ccccc3c2)cc1	140*	3	12	-4	117	-2	106	2	101
CCN1CCN(c2ccc(NC(=O)c3cccc(OCc4ccccc4)c3)cc2)CC1	171*	-1	34	0	100	0	147	27	106
SMILES	MEKK2wt PB1 HTS	GSK3B inh	MEKK2 mut-MEK5	GSK3 alpha inh	MEKK3 PB1 HTS	STK33 kinase inh	MEKK2wt confirm	MEKK2mut-MEK5	MEKK3 confirm
O=C(c1cc(Cl)ccc1Cl)N1CCOCC1	-4.0*[inhibitor]	9	-21	1	0.0*[inhibitor]	-1	106	13	102
CC1Cc2ccccc2N1C1=CC(=O)CCC1 (stereo not given)	0.0*[inhibitor]	4	-47	2	0.0*[inhibitor]	0	108	9	106
O=[N+]([O-])c1ccc(N/N=C/c2c[nH]c3ccccc23)c(S(=O)(=O)Nc2ccc(Cl)cc2)c1	.	-3	.	0	.	0	.	.	.
COc1cc2c(cc1OC)CN(CC(=O)NC(=O)NC1CCCCC1)CC2	101	1	-3	3	101	-1	.	.	.
Cc1nc2ccccc2c(=O)n1NC(=O)c1ccc(F)cc1Cl	98	0	1	3	102	-1	.	.	.
O=C(COC(=O)Cc1cccc(C(F)(F)F)c1)Nc1ccc2[nH]c(=O)[nH]c2c1	.	0	.	-1	.	-1	.	.	.
CCN1CCN(C(=O)C23CCC(C)(C(=O)C2Br)C3(C)C)CC1 (stereo not given)	78	2	-23	0	79	-1	.	.	.
CCn1cc(C(=O)NCc2ccc3c(c2)OCO3)c(=O)c2cc(F)c(N3CCN(C)CC3)cc21	138*	-1	12	0	105	0	114	7	106
CCN1C(=O)/C(=C/c2cccs2)SC1=Nc1ccc(OC)cc1	104	-2	1	-1	104	-1	.	.	.
Cc1c(NS(=O)(=O)c2cc(C(=O)NCc3ccco3)cc(Cl)c2Cl)c(=O)n(-c2ccccc2)n1C	.	2	.	-2	.	-1	.	.	.
Cc1ccc(S(=O)(=O)N2CCCCC2)cc1NC(=O)CSc1nncn1-c1ccccc1	.	-4	107*	.	95	-3	107	7	104
COC(=O)CCC(=O)OC1(C)C(=O)C=C2C=C(C3CC3)N(C3CCCC3)C=C2C1=O (stereo not given)	149*	20	4	-2	122	0	100	7	104
